Results: ChEMBL document CHEMBL1127031, “Development of high-affinity 5-HT3 receptor antagonists. Structure-affinity relationships of novel 1,7-annelated indole derivatives” (J Med Chem, 1993)
Blank lines part the entries; values can stand above or below the molecule they belong to.

What was measured:
[1] = molecular target: T1, Serotonin 3 (5-HT3) receptor (Rattus norvegicus, UniProt P35563+Q9JJ16); test: Displacement of [3H]GR-65630 binding to 5-hydroxytryptamine 3 receptor in rat brain cortical membranes; assay type: cell membranes, Membrane
T1 sequence (P35563 whole entry): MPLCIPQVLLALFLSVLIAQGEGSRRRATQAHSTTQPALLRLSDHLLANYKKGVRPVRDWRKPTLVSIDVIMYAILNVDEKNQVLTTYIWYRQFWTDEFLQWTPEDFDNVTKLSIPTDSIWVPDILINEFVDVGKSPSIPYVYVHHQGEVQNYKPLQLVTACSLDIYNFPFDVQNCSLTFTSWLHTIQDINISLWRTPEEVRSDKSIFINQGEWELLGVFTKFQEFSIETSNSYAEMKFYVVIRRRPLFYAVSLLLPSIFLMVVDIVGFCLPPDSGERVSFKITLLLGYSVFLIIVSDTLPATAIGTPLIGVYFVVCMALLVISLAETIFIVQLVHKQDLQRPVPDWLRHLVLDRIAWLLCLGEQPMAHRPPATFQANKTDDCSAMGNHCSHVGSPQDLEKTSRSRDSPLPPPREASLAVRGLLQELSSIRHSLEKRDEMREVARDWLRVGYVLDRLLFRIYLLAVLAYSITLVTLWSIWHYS
T1 sequence (Q9JJ16 whole entry): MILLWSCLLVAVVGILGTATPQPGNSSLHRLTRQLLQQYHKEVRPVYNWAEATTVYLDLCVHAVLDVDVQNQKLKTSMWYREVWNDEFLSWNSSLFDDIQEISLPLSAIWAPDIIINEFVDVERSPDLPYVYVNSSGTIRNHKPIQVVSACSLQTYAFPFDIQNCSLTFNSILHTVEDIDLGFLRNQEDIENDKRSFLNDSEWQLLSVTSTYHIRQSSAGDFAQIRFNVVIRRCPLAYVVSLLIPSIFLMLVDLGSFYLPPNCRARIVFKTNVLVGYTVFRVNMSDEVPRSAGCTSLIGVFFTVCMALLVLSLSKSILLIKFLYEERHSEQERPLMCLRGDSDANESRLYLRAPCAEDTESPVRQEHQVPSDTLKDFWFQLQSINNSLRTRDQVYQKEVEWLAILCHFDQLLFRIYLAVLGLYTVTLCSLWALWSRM
Method in brief: (§1)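 Radioligand displacement on membrane preparations with glass-fibre filtration and liquid scintillation counting of tritium after overnight equilibration. Four to six test concentrations were used. IC50 came from log-probit linear regression. Ki = IC50/(1 + S/Kd), where S is the [3H]label concentration. Ki is the mean of at least three independent experiments run on different days with different membrane preparations.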

[2] = The binding affinity was measured on substance P as radioligand.; design: species or system Rattus norvegicus
Mus musculus = species: Mus musculus; test: Lowest effective dose affecting behavioral parameter in at least half of the animals.
[3] = molecular target: Glutamate receptor ionotropic, NMDA 2C (Rattus norvegicus, UniProt Q00961); test: The binding affinity was measured on NMDA receptor using [3H]- CGS-19755 as radioligand.
Sequence of Glutamate receptor ionotropic, NMDA 2C (Q00961 whole entry): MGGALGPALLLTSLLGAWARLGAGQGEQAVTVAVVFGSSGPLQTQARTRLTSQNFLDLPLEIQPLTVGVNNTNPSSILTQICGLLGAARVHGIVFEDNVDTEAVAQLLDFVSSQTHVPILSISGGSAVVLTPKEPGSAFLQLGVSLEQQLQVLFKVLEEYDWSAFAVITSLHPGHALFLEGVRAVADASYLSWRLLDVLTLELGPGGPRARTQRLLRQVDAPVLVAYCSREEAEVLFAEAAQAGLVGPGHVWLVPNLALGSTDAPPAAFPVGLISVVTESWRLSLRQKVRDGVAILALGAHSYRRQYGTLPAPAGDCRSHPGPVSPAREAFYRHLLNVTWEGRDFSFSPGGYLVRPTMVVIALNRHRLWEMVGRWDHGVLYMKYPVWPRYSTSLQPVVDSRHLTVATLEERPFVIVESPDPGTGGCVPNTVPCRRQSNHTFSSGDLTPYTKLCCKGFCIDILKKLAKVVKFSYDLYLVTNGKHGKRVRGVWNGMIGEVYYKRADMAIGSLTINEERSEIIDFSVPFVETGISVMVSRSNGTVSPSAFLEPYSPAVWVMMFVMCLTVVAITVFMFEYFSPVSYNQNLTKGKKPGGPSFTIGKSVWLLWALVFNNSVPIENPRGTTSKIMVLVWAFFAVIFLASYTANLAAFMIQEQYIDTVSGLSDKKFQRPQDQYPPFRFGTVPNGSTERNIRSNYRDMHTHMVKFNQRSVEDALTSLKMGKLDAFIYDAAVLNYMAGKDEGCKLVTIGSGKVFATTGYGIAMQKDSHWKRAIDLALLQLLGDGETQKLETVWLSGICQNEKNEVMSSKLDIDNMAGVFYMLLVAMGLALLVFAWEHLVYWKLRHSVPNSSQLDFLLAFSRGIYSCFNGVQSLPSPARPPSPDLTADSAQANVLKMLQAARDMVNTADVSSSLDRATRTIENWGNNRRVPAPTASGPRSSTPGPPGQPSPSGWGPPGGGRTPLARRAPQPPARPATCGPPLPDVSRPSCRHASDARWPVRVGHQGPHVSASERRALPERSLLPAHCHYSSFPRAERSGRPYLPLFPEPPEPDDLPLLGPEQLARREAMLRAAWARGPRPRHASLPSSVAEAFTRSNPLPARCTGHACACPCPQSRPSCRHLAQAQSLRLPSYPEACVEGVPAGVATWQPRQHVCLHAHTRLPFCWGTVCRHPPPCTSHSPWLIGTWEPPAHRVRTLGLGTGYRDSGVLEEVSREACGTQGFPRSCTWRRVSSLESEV

[4] = molecular target: Kappa-type opioid receptor (Rattus norvegicus, UniProt P34975); test: The binding affinity was measured on kappa-opiate receptor using [3H]- EKC as radioligand.
Sequence of Kappa-type opioid receptor (P34975 whole entry): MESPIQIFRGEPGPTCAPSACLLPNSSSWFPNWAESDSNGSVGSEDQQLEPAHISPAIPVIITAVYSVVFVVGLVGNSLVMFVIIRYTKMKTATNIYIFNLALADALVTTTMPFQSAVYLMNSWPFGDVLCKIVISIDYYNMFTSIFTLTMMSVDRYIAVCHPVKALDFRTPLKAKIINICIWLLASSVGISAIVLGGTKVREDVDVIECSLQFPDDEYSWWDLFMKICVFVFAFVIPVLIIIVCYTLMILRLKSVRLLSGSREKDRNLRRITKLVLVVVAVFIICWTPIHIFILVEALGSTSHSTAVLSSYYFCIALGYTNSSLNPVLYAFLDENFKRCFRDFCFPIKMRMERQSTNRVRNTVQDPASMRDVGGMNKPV

[5] = molecular target: Cholecystokinin receptor type A (Rattus norvegicus, UniProt P30551); test: The binding affinity was measured on cholecystokinin type A receptor using [3H]- CCK-8 as radioligand.
Sequence of Cholecystokinin receptor type A (P30551 whole entry): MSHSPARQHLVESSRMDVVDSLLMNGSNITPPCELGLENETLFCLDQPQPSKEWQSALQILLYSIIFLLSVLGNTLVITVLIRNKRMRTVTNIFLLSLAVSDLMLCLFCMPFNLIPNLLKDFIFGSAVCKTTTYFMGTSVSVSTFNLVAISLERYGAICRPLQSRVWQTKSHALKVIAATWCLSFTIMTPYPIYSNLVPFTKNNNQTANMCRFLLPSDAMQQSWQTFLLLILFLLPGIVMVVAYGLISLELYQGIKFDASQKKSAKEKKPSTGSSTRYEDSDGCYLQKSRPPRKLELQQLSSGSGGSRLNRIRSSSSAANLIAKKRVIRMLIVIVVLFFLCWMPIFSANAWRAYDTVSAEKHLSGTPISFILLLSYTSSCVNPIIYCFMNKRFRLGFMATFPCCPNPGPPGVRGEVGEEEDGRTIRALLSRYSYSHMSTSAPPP

[6] = The binding affinity was measured on Na+2(BTX)brain receptor using [3H]- batrachotox as radioligand.; design: species or system Rattus norvegicus
[7] = molecular target: Gastrin/cholecystokinin type B receptor (Rattus norvegicus, UniProt P30553); test: The binding affinity was measured on cholecystokinin type B receptor using [3H]- CCK-8 as radioligand.
Sequence of Gastrin/cholecystokinin type B receptor (P30553 whole entry): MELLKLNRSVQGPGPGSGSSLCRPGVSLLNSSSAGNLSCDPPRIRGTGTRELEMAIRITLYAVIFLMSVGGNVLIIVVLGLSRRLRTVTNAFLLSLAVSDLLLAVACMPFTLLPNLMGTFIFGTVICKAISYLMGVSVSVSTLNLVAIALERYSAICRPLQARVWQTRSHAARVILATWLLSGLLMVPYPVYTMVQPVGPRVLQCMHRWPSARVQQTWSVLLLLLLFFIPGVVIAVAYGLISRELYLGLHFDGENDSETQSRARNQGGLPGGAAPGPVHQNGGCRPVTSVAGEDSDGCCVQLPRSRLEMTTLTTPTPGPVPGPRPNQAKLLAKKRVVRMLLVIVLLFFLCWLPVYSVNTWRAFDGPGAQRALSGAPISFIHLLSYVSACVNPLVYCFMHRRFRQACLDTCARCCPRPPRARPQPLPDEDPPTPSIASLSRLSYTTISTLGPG

[8] = molecular target: Muscarinic acetylcholine receptor M1 (Rattus norvegicus, UniProt P08482); test: The binding affinity was measured on muscarine M1 receptor using [3H]- pirenzepine as radioligand.
[9] = molecular target: T2, Voltage-gated L-type calcium channel (Rattus norvegicus, UniProt P22002+Q02485+P27732); test: Inhibition of [3H]D-888 binding to L-type calcium channel verapamil site of rat brain
Method in brief: (§2)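 Radioligand displacement on tissue membrane suspensions, with 4–6 concentrations of unlabeled test drug. Bound label was collected on GF/B glass-fibre filters, equilibrated overnight in scintillant, and counted for tritium. […] Ki = IC50/(1 + S/Kd), where S is the label concentration. Each value is the mean of ≥3 independent experiments on different days with different membrane preparations.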

Cavia porcellus = species: Cavia porcellus; test: The pA2 is the negative logarithm of the molar concentration of an antagonist which necessitates the doubling of the agonist dose to couteract the effect of that antagonist and restore the original response was measured in guinea pig isolated ileu m test.
[10] = molecular target: Muscarinic acetylcholine receptor M3 (Rattus norvegicus, UniProt P08483); test: The binding affinity was measured on muscarine M3 receptor using [3H]- N-Me-SCOPOL as radioligand.
Sequence of Muscarinic acetylcholine receptor M3 (P08483 whole entry): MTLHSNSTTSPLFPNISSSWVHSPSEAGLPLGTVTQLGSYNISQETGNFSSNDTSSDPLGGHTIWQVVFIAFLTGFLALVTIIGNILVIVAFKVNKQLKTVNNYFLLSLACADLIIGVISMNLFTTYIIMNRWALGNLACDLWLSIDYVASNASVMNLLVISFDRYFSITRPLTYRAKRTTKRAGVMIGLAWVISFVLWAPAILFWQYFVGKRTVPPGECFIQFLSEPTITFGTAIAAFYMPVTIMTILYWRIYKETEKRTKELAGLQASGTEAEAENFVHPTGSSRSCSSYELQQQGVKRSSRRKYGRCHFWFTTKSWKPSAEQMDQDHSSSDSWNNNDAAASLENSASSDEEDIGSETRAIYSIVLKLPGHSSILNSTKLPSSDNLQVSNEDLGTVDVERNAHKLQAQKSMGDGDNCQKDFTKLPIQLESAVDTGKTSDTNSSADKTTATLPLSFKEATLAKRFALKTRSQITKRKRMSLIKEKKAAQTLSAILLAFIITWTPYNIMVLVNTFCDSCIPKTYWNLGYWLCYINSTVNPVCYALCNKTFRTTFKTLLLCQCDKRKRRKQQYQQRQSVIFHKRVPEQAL

[11] = The binding affinity was measured on melatonin receptor using [3H]- 2-iodo-melat as radioligand.
[12] = The binding affinity was measured on glycine strych. ins receptor using [3H]- 5,7-diClkyn.acid as radioligand.; design: species or system Rattus norvegicus
[13] = molecular target: Muscarinic acetylcholine receptor M2 (Rattus norvegicus, UniProt P10980); test: The binding affinity was measured on muscarine M2 receptor using [3H]- N-Me-SCOPOL as radioligand.; method in brief: as §2
Sequence of Muscarinic acetylcholine receptor M2 (P10980 whole entry): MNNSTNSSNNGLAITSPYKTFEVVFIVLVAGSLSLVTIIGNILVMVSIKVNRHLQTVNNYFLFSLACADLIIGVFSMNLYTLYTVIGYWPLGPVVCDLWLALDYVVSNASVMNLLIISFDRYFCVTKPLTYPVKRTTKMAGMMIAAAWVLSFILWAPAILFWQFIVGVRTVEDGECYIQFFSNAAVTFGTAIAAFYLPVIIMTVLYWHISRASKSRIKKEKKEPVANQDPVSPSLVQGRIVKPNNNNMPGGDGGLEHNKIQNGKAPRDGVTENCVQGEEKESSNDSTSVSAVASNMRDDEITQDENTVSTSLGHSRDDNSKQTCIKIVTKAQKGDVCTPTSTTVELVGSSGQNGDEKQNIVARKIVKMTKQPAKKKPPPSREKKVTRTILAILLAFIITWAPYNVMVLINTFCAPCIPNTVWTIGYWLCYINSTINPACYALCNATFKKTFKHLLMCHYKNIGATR

[14] = molecular target: Thyrotropin-releasing hormone receptor (Rattus norvegicus, UniProt Q01717); test: The binding affinity was measured on TRH receptor using [3H]- MeTRH as radioligand.
[15] = molecular target: Delta-type opioid receptor (Rattus norvegicus, UniProt P33533); test: The binding affinity was measured on delta-opiate receptor using [3H]- dadle as radioligand.
Sequence of Delta-type opioid receptor (P33533 whole entry): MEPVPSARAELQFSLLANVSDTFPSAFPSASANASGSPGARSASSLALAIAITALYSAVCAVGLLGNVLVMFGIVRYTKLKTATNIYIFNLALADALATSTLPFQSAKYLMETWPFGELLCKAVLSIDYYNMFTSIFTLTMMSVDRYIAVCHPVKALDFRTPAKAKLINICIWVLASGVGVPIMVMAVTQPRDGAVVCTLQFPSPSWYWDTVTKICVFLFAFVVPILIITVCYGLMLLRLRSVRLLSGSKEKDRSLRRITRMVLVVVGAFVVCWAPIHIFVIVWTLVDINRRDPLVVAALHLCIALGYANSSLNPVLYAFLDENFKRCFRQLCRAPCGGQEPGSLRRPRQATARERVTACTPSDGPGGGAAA

Rattus norvegicus [16] = species: Rattus norvegicus; test: The pA2 is the negative logarithm of the molar concentration of an antagonist which necessitates the doubling of the agonist dose to couteract the effect of that antagonist and restore the original response was measured in rat isolated vagus nerve test.; assay type: functional; conditions: read-out: pA2 (converted)
Rattus norvegicus [17] = species: Rattus norvegicus; test: Dose of antagonist which inhibits the by the 2-Me-5-HT induced slowing of the heart rate by 10 beats/5 s.; assay type: functional
Method in brief: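 Von Bezold-Jarisch reflex test in unrestrained conscious rats, with the compound given orally. The bradycardia (slowing of heart rate) was induced by 2-Me-5-HT. The value is the antagonist dose that reduces this slowing by 10 beats/5 s.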

D(3) dopamine receptor = D(3) dopamine receptor (Rattus norvegicus, UniProt P19020); test: The binding affinity was measured on dopamine receptor D3 using [3H]- spiperone as radioligand.
[18] = molecular target: GABA-A receptor; anion channel; test: Displacement of [3H]DH-muscimol from rat GABA-A receptor; assay type: protein-complex assay; method in brief: as §1
Mu-type opioid receptor = Mu-type opioid receptor (Rattus norvegicus, UniProt P33535); test: The binding affinity was measured on mu-opiate receptor using [3H]- naloxone as radioligand.
[19] = molecular target: Alpha-2A adrenergic receptor (Rattus norvegicus, UniProt P22909); test: The binding affinity was measured on alpha-2-adrenergic receptor using [3H]- clonidine as radioligand.
Adrenergic receptor beta = Adrenergic receptor beta (Rattus norvegicus, UniProt P18090+P10608+P26255); test: The binding affinity was measured on beta-1,2-adrenergic receptor using [3H]- DHA as radioligand.; assay type: protein assay
Histamine H1 receptor = Histamine H1 receptor (Rattus norvegicus, UniProt P31390); test: The binding affinity was measured on histamine H1 receptor using [3H]- mepyramine as radioligand.
Sequence of Histamine H1 receptor (P31390 whole entry): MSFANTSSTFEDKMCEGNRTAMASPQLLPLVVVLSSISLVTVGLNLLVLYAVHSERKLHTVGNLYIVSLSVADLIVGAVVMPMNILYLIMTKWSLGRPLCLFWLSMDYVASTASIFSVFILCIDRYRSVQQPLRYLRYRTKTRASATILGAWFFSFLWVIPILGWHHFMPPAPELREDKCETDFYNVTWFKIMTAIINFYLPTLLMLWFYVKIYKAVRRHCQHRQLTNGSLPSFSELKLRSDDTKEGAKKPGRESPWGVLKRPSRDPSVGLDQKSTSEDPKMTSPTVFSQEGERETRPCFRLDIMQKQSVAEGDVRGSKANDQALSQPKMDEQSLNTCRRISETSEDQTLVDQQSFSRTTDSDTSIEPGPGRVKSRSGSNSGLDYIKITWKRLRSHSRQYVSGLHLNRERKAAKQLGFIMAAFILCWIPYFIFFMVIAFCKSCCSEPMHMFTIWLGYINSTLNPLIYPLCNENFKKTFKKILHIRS

Histamine H3 receptor = Histamine H3 receptor (Rattus norvegicus, UniProt Q9QYN8); test: The binding affinity was measured on histamine H3 receptor using [3H]- N-Me-histam as radioligand.
D(1A) dopamine receptor = D(1A) dopamine receptor (Rattus norvegicus, UniProt P18901); test: The binding affinity was measured on dopamine receptor D1 using [3H]- dopamine as radioligand.
Sequence of D(1A) dopamine receptor (P18901 whole entry): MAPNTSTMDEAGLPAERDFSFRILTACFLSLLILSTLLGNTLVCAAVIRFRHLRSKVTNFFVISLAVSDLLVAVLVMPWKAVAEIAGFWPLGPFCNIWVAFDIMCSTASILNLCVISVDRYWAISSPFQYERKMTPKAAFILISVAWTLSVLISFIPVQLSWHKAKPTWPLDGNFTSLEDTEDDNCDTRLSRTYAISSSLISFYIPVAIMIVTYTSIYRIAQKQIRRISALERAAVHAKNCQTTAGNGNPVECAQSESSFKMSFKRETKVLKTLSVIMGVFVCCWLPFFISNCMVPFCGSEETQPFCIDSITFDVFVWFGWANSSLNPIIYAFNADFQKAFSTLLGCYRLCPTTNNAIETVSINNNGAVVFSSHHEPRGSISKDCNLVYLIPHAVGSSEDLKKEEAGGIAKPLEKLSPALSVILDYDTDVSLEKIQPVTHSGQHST

[20] = molecular target: GABA-A receptor; anion channel; test: Displacement of [3H]- Diazepam from rat GABA-A benzodiazepine receptor; assay type: protein-complex assay; method in brief: as §1
[21] = molecular target: Interleukin-6 receptor subunit alpha (Rattus norvegicus, UniProt P22273); test: The binding affinity was measured on […] receptor using [3H]- IL-6 as radioligand.; method in brief: as §2
[22] = molecular target: Sigma non-opioid intracellular receptor 1 (Rattus norvegicus, UniProt Q9R0C9); test: The binding affinity was measured on sigma receptor using [3H]- (+)-3-PPP as radioligand.
D(2) dopamine receptor = D(2) dopamine receptor (Rattus norvegicus, UniProt P61169); test: The binding affinity was measured on dopamine receptor D2 using [3H]- spiperone as radioligand.
[23] = molecular target: T2, Voltage-gated L-type calcium channel; test: Inhibition of [3H]nitrendipine binding to L-type calcium channel dihydropyridine site of rat brain; method in brief: as §2

SMILES: Cc1[nH]cnc1CCC(=O)c1cn(C)c2ccccc12
- Ki [1]: 0.28 nM

SMILES: Cc1nc[nH]c1CCC(=O)c1cn2c3c(cccc13)SCC2
- Ki [1]: 0.19 nM

SMILES: Cc1[nH]cnc1CCC(=O)c1cn2c3c(cccc13)CCC2
- Ki [1]: 0.075 nM

SMILES: Cc1[nH]cnc1CCC(=O)c1cn2c3c(cccc13)CCCC2
- Ki [1]: 0.33 nM

SMILES: Cc1nccn1CC1CCc2c(c3cccc4c3n2CCO4)C1=O (racemic)
- Ki [1]: 1.3 nM

SMILES: Cc1nccn1CC1CCc2c(c3cccc4c3n2CCCCC4)C1=O (racemic)
- Ki [1]: 1.1 nM

SMILES: Cc1nccn1CC1CCc2c(c3cccc4c3n2CCS4)C1=O (racemic)
- Ki [1]: 0.77 nM

SMILES: Cc1nccn1CC1CCc2c(c3cccc4c3n2CCCC4)C1=O (racemic)
- Ki [1]: 0.75 nM

SMILES: Cc1nccn1CC1CCc2c(c3cccc4c3n2CC4)C1=O (racemic)
- Ki [1]: 0.23 nM

SMILES: Cc1nccn1CC1CCc2c(c3cccc4c3n2CCCC4)C1=O (single isomer, unassigned; (+))
- Ki [1]: 0.93 nM

SMILES: Cc1nccn1CC1CCc2c(c3cccc4c3n2CCCC4)C1=O (single isomer, unassigned; (-))
- Ki [1]: 0.64 nM

SMILES: Cc1nccn1C[C@H]1CCc2c(c3cccc4c3n2CCC4)C1=O [CILANSETRON]
- Ki [2]: > 10 µM
- LED (Mus musculus): 30 mg/kg
- Ki [3]: > 10 µM
- Ki [4]: > 10 µM
- Ki [5]: > 10 µM
- Ki [6]: > 10 µM
- Ki [7]: > 10 µM
- Ki [8]: 0.91 µM
- Ki [9]: 5.4 µM
- Kb (Cavia porcellus): 0.0158 µM
- Ki [10]: > 10 µM
- Ki [11]: > 10 µM
- Ki [12]: > 10 µM
- Ki [13]: > 10 µM
- Ki [14]: > 10 µM
- Ki [15]: > 10 µM
- Kb (Rattus norvegicus [16]): 0.000115 µM
- ED10 (Rattus norvegicus [17]): 0.026 mg/kg
- Ki (D(3) dopamine receptor): > 10 µM
- Ki [18]: > 10 µM
- Ki (Mu-type opioid receptor): 8.5 µM
- Ki [19]: > 10 µM
- Ki (Adrenergic receptor beta): > 10 µM
- Ki (Histamine H1 receptor): 6.5 µM
- Ki (Histamine H3 receptor): > 10 µM
- Ki (D(1A) dopamine receptor): > 10 µM
- Ki [20]: > 10 µM
- Ki [21]: > 10 µM
- Ki [22]: 0.34 µM
- Ki (D(2) dopamine receptor): > 10 µM
- Ki [23]: > 10 µM

- Ki [2]: > 10 µM
- Ki [3]: > 10 µM
- Ki [4]: > 10 µM
- Ki [5]: > 10 µM
- Ki [7]: > 10 µM
- Ki [8]: 5.1 µM
- Ki [9]: > 10 µM
- Ki [10]: > 10 µM
- Ki [11]: > 10 µM
- Ki [12]: > 10 µM
- Ki [13]: > 10 µM
- Ki [14]: > 10 µM
- Ki [15]: > 10 µM
- Ki (D(3) dopamine receptor): > 10 µM
- Ki [18]: > 10 µM
- Ki (Mu-type opioid receptor): 2.9 µM
- Ki [19]: > 10 µM
- Ki (Adrenergic receptor beta): > 10 µM
- Ki (Histamine H1 receptor): > 10 µM
- Ki (Histamine H3 receptor): > 10 µM
- Ki (D(1A) dopamine receptor): > 10 µM
- Ki [20]: > 10 µM
- Ki [21]: > 10 µM
- Ki [22]: 0.68 µM
- Ki (D(2) dopamine receptor): > 10 µM
- Ki [23]: > 10 µM
SMILES: Cc1nccn1CC1CCc2c(c3ccccc3n2C)C1=O (stereo not drawn) [ONDANSETRON]
- LED (Mus musculus): 3 mg/kg
- Ki [6]: > 10 µM
- Kb (Cavia porcellus): 0.158 µM
- Kb (Rattus norvegicus [16]): 0.00102 µM
- ED10 (Rattus norvegicus [17]): 0.165 mg/kg
